Data reported in ChEMBL document CHEMBL1127495, “A recombinant human stromelysin catalytic domain identifying tryptophan derivatives as human stromelysin inhibitors” (J Med Chem, 1994).

What was measured:
Stromelysin-1 [1] = target: T1, Stromelysin-1 (Homo sapiens, UniProt P08254); assay: (§1) Inhibition of recombinant stromelysin catalytic domain (SCD)
Outline: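 E. coli-expressed human stromelysin catalytic domain (Phe-100 to Pro-273), expressed without propeptide so needing no activation, at 100 nM (10 nM for the hydroxamate peptide). A405 read over 3 min at room temperature.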

Stromelysin-1 [2] = target: T1, Stromelysin-1; assay: In vitro inhibition of recombinant stromelysin catalytic domain.
Stromelysin-1 [3] = target: T1, Stromelysin-1; assay: as §1; remark: listed apart in the source
Stromelysin-1 [4] = target: T1, Stromelysin-1; assay: Inhibition of full length stromelysin isolated from cultured human cells (FLS)
Stromelysin-1 [5] = target: T1, Stromelysin-1; assay: Inhibition of full length stromelysin isolated from cultured human cells (FLS).

T1 sequence (P08254 whole entry, the tested form may be a part): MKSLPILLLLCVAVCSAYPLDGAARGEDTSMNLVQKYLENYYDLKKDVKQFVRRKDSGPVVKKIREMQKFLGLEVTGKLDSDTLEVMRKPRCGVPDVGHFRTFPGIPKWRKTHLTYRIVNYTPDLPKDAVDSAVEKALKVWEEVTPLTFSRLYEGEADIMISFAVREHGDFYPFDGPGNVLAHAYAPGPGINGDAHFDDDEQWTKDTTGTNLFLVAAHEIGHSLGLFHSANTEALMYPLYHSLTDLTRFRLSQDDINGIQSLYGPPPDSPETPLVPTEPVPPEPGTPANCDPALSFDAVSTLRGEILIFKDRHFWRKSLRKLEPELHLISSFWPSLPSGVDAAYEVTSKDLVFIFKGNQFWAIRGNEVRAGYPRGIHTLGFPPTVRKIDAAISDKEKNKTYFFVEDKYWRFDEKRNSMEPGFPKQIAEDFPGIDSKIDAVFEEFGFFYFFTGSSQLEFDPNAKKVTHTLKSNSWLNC

Row | SMILES | IC50 (Stromelysin-1 [2]) [µM] | Ki (Stromelysin-1 [3]) [µM] | further results
1 | O=C(N[C@@H](Cc1c[nH]c2ccccc12)C(=O)O)c1ccccc1 |  |  | IC50 (Stromelysin-1 [1]): < 500 µM
2 | CC(=O)N[C@H](Cc1c[nH]c2ccccc12)C(=O)O |  |  | IC50 (Stromelysin-1 [1]): < 500 µM
3 | O=C(N[C@@H](Cc1ccc(O)cc1)C(=O)O)OCc1ccccc1 | 24 | 20 | Ki (Stromelysin-1 [4]): 18 µM; IC50 (Stromelysin-1 [5]): 22 µM
4 | O=C(N[C@H](Cc1c[nH]c2ccccc12)C(=O)O)OCC1c2ccccc2-c2ccccc21 |  |  | IC50 (Stromelysin-1 [1]): < 500 µM
5 | O=C(N[C@H](Cc1ccc(O)cc1)C(=O)O)OCc1ccccc1 | 432 | 356 | Ki (Stromelysin-1 [4]): 377 µM; IC50 (Stromelysin-1 [5]): 450 µM
6 | O=C(/C=C/c1ccco1)N[C@@H](Cc1c[nH]c2ccccc12)C(=O)O | 145 | 120 | 
7 | NC(=O)[C@H](Cc1c[nH]c2ccccc12)NC(=O)OCc1ccccc1 |  |  | IC50 (Stromelysin-1 [1]): < 500 µM
8 | Cc1cc(C)c(S(=O)(=O)n2cc(C[C@H](NC(=O)OC(C)(C)C)C(=O)O)c3ccccc32)c(C)c1 | 63 | 52 | 
9 | NNC(=O)[C@H](Cc1ccc(O)cc1)NC(=O)OCc1ccccc1 | > 500 |  | 
10 | CC(C)(C)OC(=O)N[C@@H](Cc1ccc(O)cc1)C(=O)O |  |  | IC50 (Stromelysin-1 [1]): < 500 µM
11 | CC(C)(C)OC(=O)N[C@H](Cc1c[nH]c2ccccc12)C(=O)O |  |  | IC50 (Stromelysin-1 [1]): < 500 µM
12 | NC(=O)[C@H](Cc1ccc(O)cc1)NC(=O)OCc1ccccc1 | > 500 |  | 
13 | CC(=O)N[C@@H](Cc1c[nH]c2ccccc12)C(=O)O [ACETYLTRYPTOPHAN] |  |  | IC50 (Stromelysin-1 [1]): < 500 µM
14 | N[C@@H](Cc1c[nH]c2ccccc12)C(=O)O [TRYPTOPHAN] | > 500 |  | 

Continued, in another order:

Row | IC50 (Stromelysin-1 [2]) [µM] | Ki (Stromelysin-1 [3]) [µM] | SMILES | further results
15 | > 500 |  | CC(=O)N[C@H](Cc1ccc(O)cc1)C(=O)O | 
16 | 500 |  | O=C(N[C@@H](Cc1c[nH]c2ccccc12)C(=O)O)OCC1c2ccccc2-c2ccccc21 | 
17 | > 500 |  | CC(C)(C)OC(=O)N[C@H](Cc1ccc(O)cc1)C(=O)O | 
18 | 13 | 11 | O=C(N[C@@H](Cc1c[nH]c2ccccc12)C(=O)ON1C(=O)CCC1=O)OCc1ccccc1 | 
19 | 34 | 28 | CC(C)(C)OC(=O)N[C@@H](Cc1cn(C=O)c2ccccc12)C(=O)O | 
20 | > 500 |  | O=C(N[C@H](Cc1ccccc1)C(=O)O)OCc1ccccc1 | IC50 (Stromelysin-1 [5]): > 500 µM
21 | 102 | 84 | CC(C)(C)OC(=O)N[C@@H](Cc1c[nH]c2ccccc12)C(=O)ON1C(=O)CCC1=O | 
22 | 10 | 8 | CC(C)(C)OC(=O)N[C@@H](Cc1c[nH]c2ccccc12)C(=O)O | 
23 | 40 | 33 | O=C(N[C@@H](Cc1ccccc1)C(=O)O)OCc1ccccc1 | Ki (Stromelysin-1 [4]): 83 µM; IC50 (Stromelysin-1 [5]): 99 µM
24 | > 500 |  | CC(=O)N[C@@H](Cc1ccc(O)cc1)C(=O)O [ACETYL TYROSINE] | 
25 | > 500 |  | N[C@H](Cc1c[nH]c2ccccc12)C(=O)O [D-TRYPTOPHAN] | 
